Five compounds from ChEMBL document CHEMBL3045132, “Synthesis and antiviral activity of novel chiral cyanoacrylate derivatives” (2005) can be followed below.

SMILES strings stand for the structures.

One assay deals with Echinochloa crus-galli. In words: Herbicidal activity against Echinochloa crus-galli (barnyard grass) assessed as inhibition effect at 1500 g/ha sprayed to the stem and leaves after seed germination.
Conditions: not given
The assay is classed as functional. The method, boiled down: (§1)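 Post-emergence: compounds sprayed onto stems and leaves after seed germination; equal amount of water sprayed as control. Aerial tissue fresh weight measured 10 days after treatment; activity expressed as percent inhibition of aerial fresh weight.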
Take `CCOC(=O)/C(C#N)=C(/Nc1ccc(C(F)(F)F)cc1)N[C@H](C)c1ccccc1`: the inhibition (commonly the drop in the measured response relative to a control, in per cent) at 1500 g/ha came out at 2.86%.

As to `CCOC(=O)/C(C#N)=C(/Nc1ccc(C(F)(F)F)cc1)N[C@@H](C)c1ccccc1`, the inhibition at 1500 g/ha was 5.71%.

Turning to `CCOC(=O)/C(C#N)=C(/Nc1ccc(Br)cc1)N[C@H](C)c1ccccc1`, the inhibition at 1500 g/ha stood at 0%.

With `CCOC(=O)/C(C#N)=C(/Nc1ccc(Br)cc1)N[C@@H](C)c1ccccc1`, the inhibition at 1500 g/ha was found to be 34.3%.

In the case of `CCOC(=O)/C(C#N)=C(/Nc1ccc([N+](=O)[O-])cc1)N[C@H](C)c1ccccc1`, the inhibition at 1500 g/ha was found to be 0%.

For a further assay, the system named is A-431. In words: Antiproliferative activity against Homo sapiens (human) A431 cells at 5 uM measured after 72 hr by MTT assay. The assay is classed as functional. Conditions: A-431, 72 h. The gist of the method:
(§2)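 Cells plated at 3 × 10³/well in F-12 (PC3) or RPMI 1640 (A431) with 10% fetal bovine serum; compounds dissolved in DMSO, diluted in medium, exposed 72 h; vehicle control 0.1% DMSO. MTT cleavage to formazan read at 550 nm. Inhibition rate (%) = (A1 − A2)/A1 × 100, A1 untreated and A2 treated mean optical density; values as mean ± s.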
In general terms: Tetrazolium assays rely on reduction of a dye to a coloured formazan, in cell work by metabolically active cells.
Take `CCOC(=O)/C(C#N)=C(/Nc1ccc(C(F)(F)F)cc1)N[C@H](C)c1ccccc1`: testing at 5 µM gave an inhibition of 43.1%.

With `CCOC(=O)/C(C#N)=C(/Nc1ccc(C(F)(F)F)cc1)N[C@@H](C)c1ccccc1`, 5 µM produced 39.9% inhibition.

`CCOC(=O)/C(C#N)=C(/Nc1ccc(Br)cc1)N[C@H](C)c1ccccc1` came in with an inhibition at 5 µM of 16.1%.

As for `CCOC(=O)/C(C#N)=C(/Nc1ccc(Br)cc1)N[C@@H](C)c1ccccc1`, the inhibition at 5 µM was 19.3%.

Regarding `CCOC(=O)/C(C#N)=C(/Nc1ccc([N+](=O)[O-])cc1)N[C@H](C)c1ccccc1`, testing at 5 µM gave an inhibition of 23.6%.

In another assay the test system is Brassica rapa subsp. oleifera. Put plainly: Herbicidal activity against Brassica rapa subsp. oleifera assessed as inhibition effect at 1500 g/ha sprayed soil immediately after seed planting. The assay is classed as functional.
Conditions: not given
The gist of the method:
(§3)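 Pre-emergence: compounds sprayed onto soil immediately after seed planting; equal amount of water sprayed as control. Aerial tissue fresh weight measured 10 days after treatment; activity expressed as percent inhibition of aerial fresh weight.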
Turning to `CCOC(=O)/C(C#N)=C(/Nc1ccc(C(F)(F)F)cc1)N[C@H](C)c1ccccc1`, the inhibition at 1500 g/ha was 16.1%.

With `CCOC(=O)/C(C#N)=C(/Nc1ccc(C(F)(F)F)cc1)N[C@@H](C)c1ccccc1`, the inhibition at 1500 g/ha came out at 21.4%.

In the case of `CCOC(=O)/C(C#N)=C(/Nc1ccc(Br)cc1)N[C@H](C)c1ccccc1`, the inhibition at 1500 g/ha turned out to be 5.38%.

Take `CCOC(=O)/C(C#N)=C(/Nc1ccc(Br)cc1)N[C@@H](C)c1ccccc1`: the inhibition at 1500 g/ha is 1.29%.

Take `CCOC(=O)/C(C#N)=C(/Nc1ccc([N+](=O)[O-])cc1)N[C@H](C)c1ccccc1`: the inhibition at 1500 g/ha turned out to be 21.4%.

Another assay relates to PC-3. In words: Antiproliferative activity against Homo sapiens (human) PC3 cells at 5 uM measured after 72 hr by MTT assay. The settings on record: PC-3, 72 h. It counts as functional. The method, boiled down: as §2
Turning to `CCOC(=O)/C(C#N)=C(/Nc1ccc(C(F)(F)F)cc1)N[C@H](C)c1ccccc1`, testing at 5 µM gave an inhibition of 59.4%.

For `CCOC(=O)/C(C#N)=C(/Nc1ccc(C(F)(F)F)cc1)N[C@@H](C)c1ccccc1`, the inhibition at 5 µM worked out at 49.1%.

Regarding `CCOC(=O)/C(C#N)=C(/Nc1ccc(Br)cc1)N[C@H](C)c1ccccc1`, the inhibition at 5 µM is 1.5%.

For the compound `CCOC(=O)/C(C#N)=C(/Nc1ccc(Br)cc1)N[C@@H](C)c1ccccc1`, testing at 5 µM gave an inhibition of 24.7%.

`CCOC(=O)/C(C#N)=C(/Nc1ccc([N+](=O)[O-])cc1)N[C@H](C)c1ccccc1`: the inhibition at 5 µM stood at 2.9%.

The test system of a further assay is Tobacco mosaic virus. In words: Antiviral activity against Tobacco mosaic virus (TMV) inoculated in whole leaves of Nicotiana tabacum L. assessed as curative effect measured as local lesion number at 500 mg/l after 3 to 4 days. The assay is classed as functional.
Conditions: not given
The method, boiled down:
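Same-age N. tabacum L. leaves dipped-inoculated over the whole leaf with TMV at 6 × 10^-3 mg/mL, then washed with water and dried. Compound solution smeared on left half, solvent on right half as control. Local lesions counted 3-4 days after inoculation; three repetitions. Inhibition (%) calculated from control versus treated average lesion numbers.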
With `CCOC(=O)/C(C#N)=C(/Nc1ccc(C(F)(F)F)cc1)N[C@H](C)c1ccccc1`, the inhibition at 500 µg/mL came to 39.1%.

Regarding `CCOC(=O)/C(C#N)=C(/Nc1ccc(C(F)(F)F)cc1)N[C@@H](C)c1ccccc1`, the inhibition at 500 µg/mL came out at 15.2%.

For the compound `CCOC(=O)/C(C#N)=C(/Nc1ccc(Br)cc1)N[C@H](C)c1ccccc1`, the inhibition at 500 µg/mL is 12.3%.

Take `CCOC(=O)/C(C#N)=C(/Nc1ccc(Br)cc1)N[C@@H](C)c1ccccc1`: the inhibition at 500 µg/mL came out at 3.4%.

As to `CCOC(=O)/C(C#N)=C(/Nc1ccc([N+](=O)[O-])cc1)N[C@H](C)c1ccccc1`, the inhibition at 500 µg/mL is 43.1%.

The test system of another assay is Echinochloa crus-galli. In words: Herbicidal activity against Echinochloa crus-galli (barnyard grass) assessed as inhibition effect at 1500 g/ha sprayed soil immediately after seed planting. The assay is classed as functional.
Conditions: not given
The method, boiled down:
as §3
`CCOC(=O)/C(C#N)=C(/Nc1ccc(C(F)(F)F)cc1)N[C@H](C)c1ccccc1`: the inhibition at 1500 g/ha was found to be 11.4%.

For `CCOC(=O)/C(C#N)=C(/Nc1ccc(C(F)(F)F)cc1)N[C@@H](C)c1ccccc1`, the inhibition at 1500 g/ha is 10%.

With `CCOC(=O)/C(C#N)=C(/Nc1ccc(Br)cc1)N[C@H](C)c1ccccc1`, the inhibition at 1500 g/ha stood at 4.29%.

As for `CCOC(=O)/C(C#N)=C(/Nc1ccc(Br)cc1)N[C@@H](C)c1ccccc1`, the inhibition at 1500 g/ha stood at 10%.

`CCOC(=O)/C(C#N)=C(/Nc1ccc([N+](=O)[O-])cc1)N[C@H](C)c1ccccc1`: the inhibition at 1500 g/ha is 18.6%.

In the next assay the test system is Amaranthus retroflexus. Put plainly: Herbicidal activity against Amaranthus retroflexus assessed as inhibition effect at 1500 g/ha sprayed soil immediately after seed planting. The assay is classed as functional.
Conditions: not given
The method, boiled down:
as §3
For the compound `CCOC(=O)/C(C#N)=C(/Nc1ccc(C(F)(F)F)cc1)N[C@H](C)c1ccccc1`, the inhibition at 1500 g/ha stood at 0%.

`CCOC(=O)/C(C#N)=C(/Nc1ccc(C(F)(F)F)cc1)N[C@@H](C)c1ccccc1`: the inhibition at 1500 g/ha was determined as 10.5%.

In the case of `CCOC(=O)/C(C#N)=C(/Nc1ccc(Br)cc1)N[C@H](C)c1ccccc1`, the inhibition at 1500 g/ha was 0%.

Take `CCOC(=O)/C(C#N)=C(/Nc1ccc(Br)cc1)N[C@@H](C)c1ccccc1`: the inhibition at 1500 g/ha came to 0%.

Consider `CCOC(=O)/C(C#N)=C(/Nc1ccc([N+](=O)[O-])cc1)N[C@H](C)c1ccccc1`, for which the inhibition at 1500 g/ha came to 0%.

Another assay has as its system Brassica rapa subsp. oleifera. In words: Herbicidal activity against Brassica rapa subsp. oleifera assessed as inhibition effect at 1500 g/ha sprayed to the stem and leaves after seed germination. It counts as functional.
Conditions: not given
The gist of the method:
as §1
`CCOC(=O)/C(C#N)=C(/Nc1ccc(C(F)(F)F)cc1)N[C@H](C)c1ccccc1`: the inhibition at 1500 g/ha is 0%.

Consider `CCOC(=O)/C(C#N)=C(/Nc1ccc(C(F)(F)F)cc1)N[C@@H](C)c1ccccc1`, for which the inhibition at 1500 g/ha is 30.5%.

Take `CCOC(=O)/C(C#N)=C(/Nc1ccc(Br)cc1)N[C@H](C)c1ccccc1`: the inhibition at 1500 g/ha was found to be 10.9%.

Regarding `CCOC(=O)/C(C#N)=C(/Nc1ccc(Br)cc1)N[C@@H](C)c1ccccc1`, the inhibition at 1500 g/ha was found to be 35.3%.

Take `CCOC(=O)/C(C#N)=C(/Nc1ccc([N+](=O)[O-])cc1)N[C@H](C)c1ccccc1`: the inhibition at 1500 g/ha is 17.2%.

Another assay has as its system Tobacco mosaic virus. In words: Antiviral activity against Tobacco mosaic virus (TMV) inoculated in left side of Nicotiana tabacum L. leaves assessed as inhibition of local lesion number at 500 mg/l measured after 3 to 4 days.
Conditions: not given
It counts as functional. The gist of the method:
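Half-leaf test on Nicotiana tabacum L.: TMV mixed with an equal volume of compound solution for 30 min, then inoculated on the left half-leaf; right half received virus plus solvent as control. Local lesions counted 3-4 days after inoculation; three repetitions. Inhibition (%) = (control lesions − treated lesions)/control lesions.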
`CCOC(=O)/C(C#N)=C(/Nc1ccc(C(F)(F)F)cc1)N[C@H](C)c1ccccc1`: the inhibition at 500 µg/mL is 28.9%.

Consider `CCOC(=O)/C(C#N)=C(/Nc1ccc(C(F)(F)F)cc1)N[C@@H](C)c1ccccc1`, for which the inhibition at 500 µg/mL was 6.1%.

Consider `CCOC(=O)/C(C#N)=C(/Nc1ccc(Br)cc1)N[C@H](C)c1ccccc1`, for which the inhibition at 500 µg/mL worked out at 53.4%.

On to `CCOC(=O)/C(C#N)=C(/Nc1ccc(Br)cc1)N[C@@H](C)c1ccccc1`, for which the inhibition at 500 µg/mL was 0%.

Take `CCOC(=O)/C(C#N)=C(/Nc1ccc([N+](=O)[O-])cc1)N[C@H](C)c1ccccc1`: the inhibition at 500 µg/mL was 89.1%.

In the next assay the test system is Amaranthus retroflexus. Put plainly: Herbicidal activity against Amaranthus retroflexus assessed as inhibition effect at 1500 g/ha sprayed to the stem and leaves after seed germination. It counts as functional.
Conditions: not given
The gist of the method:
as §1
Regarding `CCOC(=O)/C(C#N)=C(/Nc1ccc(C(F)(F)F)cc1)N[C@H](C)c1ccccc1`, the inhibition at 1500 g/ha was found to be 0%.

Consider `CCOC(=O)/C(C#N)=C(/Nc1ccc(C(F)(F)F)cc1)N[C@@H](C)c1ccccc1`, for which the inhibition at 1500 g/ha is 0%.

On to `CCOC(=O)/C(C#N)=C(/Nc1ccc(Br)cc1)N[C@H](C)c1ccccc1`, for which the inhibition at 1500 g/ha turned out to be 0%.

Take `CCOC(=O)/C(C#N)=C(/Nc1ccc(Br)cc1)N[C@@H](C)c1ccccc1`: the inhibition at 1500 g/ha is 0%.

In the case of `CCOC(=O)/C(C#N)=C(/Nc1ccc([N+](=O)[O-])cc1)N[C@H](C)c1ccccc1`, the inhibition at 1500 g/ha turned out to be 0%.
